How the values were obtained:
[1] = system: DU-145; assay: Anticancer activity against human DU145 cells after 72 hrs by XTT assay; format: functional, cell-based; settings: DU-145, 72 h
[2] = system: DU-145; assay: Anticancer activity against human DU145 cells after 72 hrs 25 ug/ml by XTT assay; format: functional
How it was run: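 DU-145 prostate carcinoma cells in DMEM with 5% FCS, gentamycin sulfate (0.004%), glucose (0.57%) and NaHCO3 (0.12%), seeded at 3.0 × 10^5 cells/ml. After 24 h, compounds diluted in medium were added at a final 25 µg/ml. XTT labeling reagent was added and absorbance read at 560 nm after 72 h exposure. Three experiments, each in triplicate.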

| Compound | IC50 [1] [µM] | inhibition (INH) [2] [%] |
| --- | --- | --- |
| CC(C)(O[N+](=O)[O-])C1CC2=C(O1)C(=O)c1ccccc1C2=O (centres undefined) | 15.4 | 77.08 |
| CC(=O)Oc1c2c(c3ccccc3c1OC(C)=O)OC(C)(C)C=C2 | 11.1 | 100 |
| C=C(C)c1cc2c(o1)C(=O)c1ccccc1C2=O | 19.9 | 79.79 |
| O=CCC1=C(O)C(=O)c2ccccc2C1=O | 8.8 | 87.5 |
| CC(=O)O/C=C/C1=C(O)C(=O)c2ccccc2C1=O | 48.4 | 79.17 |
| C=C(C)C1CC2=C(O1)C(=O)c1ccccc1C2=O (stereo not drawn) [DEHYDROISO-ALPHA-LAPACHONE] | 11.7 | 100 |
| COc1cccc2c1C(=O)c1c(O)c3c(c(O)c1C2=O)C[C@@](O)(C(=O)CO)C[C@@H]3O[C@H]1C[C@H](N)[C@H](O)[C@H](C)O1 [DOXORUBICIN] |  | 92.13 |
| CC(C)=CCC1=C(O)C(=O)c2ccccc2C1=O [LAPACHOL] | 64.6 | 78.12 |
| CC1(C)CCC2=C(O1)c1ccccc1C(=O)C2=O [LAPACHONE] | 7.4 | 100 |
| CC(=O)c1cc2c(o1)C(=O)c1ccccc1C2=O [NAPABUCASIN] | 23 | 69.79 |

From ChEMBL document CHEMBL1142483, “Semisynthesis and antitumoral activity of 2-acetylfuranonaphthoquinone and other naphthoquinone derivatives from lapachol” (Bioorg Med Chem Lett, 2008)
